Source: PubChem (several laboratories)
CYP2C19 inhib – blockers of cytochrome P450 2C19 activity – biochemical, luminescence, ADME assay, primary screen. P33261. CYP2C19 Supersomes, luciferin-H EGE luminescence, 30 min. inhibition, % at 5 µM. actives 21% (n = 96,000). AID 778, 2007;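 active = CYP2C19 inhibition above a set limit at 5 µM in the primary screen, cut at about 50% in these data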;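 note: plate controls were negative control wells for no effect and 2.5 mM tranylcypromine positive control for full effect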
CYP2C9 inhib – blockers of cytochrome P450 2C9 activity – biochemical, luminescence, ADME assay, primary screen. AID 777, 2007. inhibition, % at 5 µM. actives 20% (n = 96,000). CYP2C9 Supersomes, luciferin-H conversion;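 active = blocking of liver enzyme CYP2C9 beyond about 50% at 5 µM, limit read from the data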
CYP2C9 activ – human CYP2C9 activators, primary screen, biochemical, luminescence. Cytochrome P450 2C9 (Homo sapiens), P11712. recombinant CYP2C9, luciferin-H conversion; stronger effect = higher value; factor 1 = untreated enzyme, 0 = blocked. activation factor at 5 µM. actives 1.4% (n = 96,000);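 active = activation factor of 2 or more for CYP2C9 at a 5 µM dose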;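 note: 0 = sulfaphenazole-blocked wells and 1 = vehicle-only wells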
Rev-RRE block – HIV-1 Rev-RRE binding inhibitors, primary screen, biochemical, FRET, protein-RNA interaction | Rev peptide-RRE RNA binding | inhibition, % at 8 µM | actives 0.79% (n = 97,000);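 active = inhibition above the screen-wide mean plus 3 SD, cut at about 35% in these data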;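 note: 0% = median DMSO wells and 100% = median Neomycin B control wells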
Target sequence (P05866 whole entry, looked up): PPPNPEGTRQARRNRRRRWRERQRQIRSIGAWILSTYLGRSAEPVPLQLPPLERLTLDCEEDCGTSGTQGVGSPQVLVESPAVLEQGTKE
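Probe or stimulus: fluorescein-Rev peptide as binding partner; assay system: Cy5-tagged RRE RNA duplex with fluorescein-tagged Rev peptide; timing: 5 min compound–RNA preincubation, then 15 min with peptide, 25 °C; medium: HEPES pH 7.5 buffer with KCl, MgCl2, NaCl and EDTA; signal: fluorescein-to-Cy5 FRET, 480 nm excitation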
CYP2C19 act – human CYP2C19 activators, primary screen, biochemical, luminescence. AID 1025, 2008. 96,000 tested, under 10 active. Cytochrome P450 2C19 (Homo sapiens), P33261. recombinant CYP2C19, luciferin-H EGE luminescence; stronger effect = higher value; 0 = fully inhibited enzyme, 1 = untreated enzyme. activation factor at 5 µM;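 active = activation factor of at least 2 at 5 µM in the primary screen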;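 note: 0 = wells with 2.5 mM tranylcypromine and 1 = vehicle-only wells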
Cav3 T inh – Cav3.2 calcium influx blockers – cell-based, Fluo-4 calcium fluorescence, FDSS, MLSMR library, primary screen; Cav3.2-expressing cells; stronger effect = lower value; B-score at 10 µM; Voltage-dependent T-type calcium channel subunit alpha-1H (Homo sapiens), O95180; actives 4% (n = 100,000);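 active = single-dose well whose peak fluorescence ratio is a statistical outlier from its plate by either plate-standardised score or position-corrected B-score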
An asterisk follows results filed as active; . = no result shown. Compounds with a hit are over-represented: about 27% of the library has one in this group of screens.

SMILES	CYP2C19 inhib	CYP2C9 inhib	CYP2C9 activ	Rev-RRE block	CYP2C19 act	Cav3 T inh
COc1ccc(CCNC(=O)CSc2nc3ccccc3o2)cc1OC	79.6*	88.1*	0.1	-1.0	0.2	0.305
O=C(CN1CCCCC1)Nc1ccc(S(=O)(=O)NC2CCCCC2)cc1	47.4	72.0*	0.3	-3.0	0.5	-1.78
CCC(C)(C)n1nnnc1C(c1ccc(N(C)C)cc1)N1CCN(C2CCCCC2)CC1 (stereo not given)	22.7	-20.5	1.2	-3.4	0.8	1.18
CCOC(=O)C1=CSC2=NS(=O)(=O)CCN12	-14.2	-4.6	1	6.4	1.1	1.3
COC(=O)c1ccc(NC(=O)c2ccccc2N(C)S(C)(=O)=O)cc1	62.0*	37.9	0.6	-1.2	0.4	0.487
CC1(C)NC(=O)N(CCSc2ccc(Cl)cc2)C1=O	92.9*	50.4*	0.5	1.7	0.1	0.629
CC(C(=O)NC1CCCC1)N(C(=O)c1ccc(-c2ccccc2)[nH]1)c1ccccc1F (stereo not given)	69.5*	61.2*	0.4	5.3	0.3	-6.01*
Cc1cc(C)n(/N=C\c2c(O)ccc3ccccc23)c(=O)c1C(N)=O	-8.5	24.7	0.8	3.4	1.1	0.0177
CC(=O)c1cccc(S(=O)(=O)N(Cc2cc3cc4c(cc3[nH]c2=O)OCCO4)CC2CCCO2)c1 (stereo not given)	26.6	29.7	0.7	9.9	0.7	0.423
COc1ccc(-c2noc(CCC(=O)NC3CCN(Cc4ccccc4)CC3)n2)cc1	73.0*	83.7*	0.2	10.1	0.3	0.507
O=C(O)CCc1ccc(-c2ccc(F)cc2)n1Cc1ccco1	56.7*	9.2	0.9	8.7	0.4	-0.426
O=c1[nH]c(CSc2nnc(NCCCN3CCOCC3)s2)nc2cc(Cl)ccc12	-7.1	1.8	1	7.0	1.1	0.556
CCc1nc(SCC(=O)NCC2CCCO2)c2oc3ccccc3c2n1 (stereo not given)	76.6*	42.8	0.6	9.0	0.2	1.42
CC12CC(NC(=O)N1Cc1ccccc1)c1ccccc1O2 (stereo not given)	8.6	8.3	0.9	4.3	0.9	-5.4*
COc1cccc(C2=CC(=O)CC(c3ccco3)C2)c1 (stereo not given)	.	.	.	.	.	-0.36
CS(=O)(=O)Nc1ccccc1C(=O)N1CCCC1	7.1	13.5	0.9	5.5	0.9	0.467
c1ccc(CNCc2ccc3c(c2)OCO3)nc1	.	.	.	5.8	.	0.295
Cn1c(SCc2cccc3ccccc23)nnc1-c1ccco1	83.2*	-40.0	1.4	7.5	0.2	-2.19
COc1ccc(NS(=O)(=O)c2ccc3oc(SC4CCOC4=O)nc3c2)cc1 (stereo not given)	97.2*	100.3*	0	3.1	0	1.07
Cc1csc(SCc2nnc(-c3ccccc3Br)o2)n1	60.5*	41.6	0.6	5.0	0.4	-0.561
Cc1ccc(/C=N/Nc2ncc(Cl)cc2Cl)s1	23.3	-23.9	1.2	0.8	0.8	-3.69
O=C1N[C@@H](Cc2cn(S(=O)(=O)c3ccc([N+](=O)[O-])cc3)c3ccccc23)C(=O)N[C@H]1Cc1ccccc1	.	.	.	.	.	-1.91
CC(C)NC(=O)c1ccc(-c2cccc(C(F)(F)F)c2)o1	6.9	-35.0	1.4	2.0	0.9	-0.205
O=c1c2c3c(sc2n(CCN2CCCC2)c(=O)n1Cc1ccco1)CCCCC3	35.6	52.2*	0.5	.	0.6	-0.0562
O=C(NCC(=O)N(CCc1ccccc1)C(C(=O)NC1CCCCC1)c1ccncc1)c1ccco1 (stereo not given)	81.8*	91.8*	0.1	7.3	0.2	0.332
CCc1ccc(-c2cc(C(F)(F)F)n3nc(C(=O)Nc4c(C)nn(Cc5ccc(F)cc5)c4C)cc3n2)s1	42.2	70.4*	0.3	2.8	0.6	-0.707
Clc1cccc(Cl)c1CSc1nnc(-c2sccc2-n2cccc2)o1	10.4	-63.6	1.6	10.3	0.9	.
Cc1nn(-c2ccccc2)c2c1C(c1ccc(F)cc1F)C(C#N)=C(N)O2 (stereo not given)	67.8*	82.0*	0.2	12.0	0.3	0.162
